Experimental data of several laboratories.
Each line is one published result; the experiments were not run side by side.
Read-out: cell growth or viability

CCCCNS(=O)(=O)c1ccc(-c2ccc3oc(C(=O)c4cc(O)c(O)c(O)c4)cc3c2)cc1 has an IC50 of 15 µg/mL (HEK-293T; ATP luminescence; 24 h).
For CC(=O)CC(=O)[c-]1cccc1.[Fe+2].c1cc[cH-]c1, the IC50 was over 100 µM (PNT2; MTT; 96 h).
O=C(Nc1cccc(CO)c1)c1c[nH]c2ccc(Cl)cc12 gave an IC50 of 14 µM (SK-N-BE(2)-C; MTT).
For COc1cc2nccc(Oc3ccc(NC(=O)C4(C(=O)Nc5ccc(F)cc5)CC4)cc3)c2cc1OC, the IC50 was 0.14 µM (human Myoblast; 72 h).
COc1cccc(Oc2ccccc2NC(=O)[C@H](C)NC(=O)c2cccc3ccccc23)c1 gave an IC50 of 1.5 µM (SK-N-AS).
For COC(=O)CN=c1scc(-c2ccccc2)n1-c1ccccc1OC, the IC50 was 13.5 µM (PANC-03-27; MTT; 72 h).
The IC50 of COc1cc(Nc2nccc(-c3cnn4nc(OC)ccc34)n2)cc(C(F)(F)F)c1 is reported as 0.71 µM (NCI-H2009; ATP luminescence).
Cc1ccncc1-c1ccc2oc(C(=O)c3cc(O)c(O)c(O)c3)cc2c1 has an IC50 of 0.79 µg/mL (HEK-293T; ATP luminescence; 72 h).
The IC50 of COC(=O)CN=c1scc(-c2ccccc2)n1-c1ccccc1 is reported as 72.2 µM (PANC-03-27; MTT; 72 h).
O=C(Nc1ccccc1CO)c1c[nH]c2ccc(Cl)cc12 gave an IC50 of 13 µM (SK-N-BE(2)-C; MTT).
With O=c1[nH]cc(S(=O)(=O)Nc2cccc(-c3nnc(-c4cccc(Cl)c4)o3)c2)c(=O)[nH]1 the IC50 was 3.81 µM (NCI-H292; MTT; 24 h).
The IC50 of O=C1/C(=C/c2cc(O)c(O)c(O)c2)Oc2cccc(O)c21 is reported as over 32 µg/mL (HEK-293T; ATP luminescence; 24 h).
With COc1cc([C@@H]2c3cc4c(cc3[C@@H](O[C@@H]3O[C@@H]5CO[C@@H](C)O[C@H]5[C@H](O)[C@H]3O)[C@H]3COC(=O)[C@H]23)OCO4)cc(OC)c1O the IC50 was 40.3 µM (CCD-18Co; MTS; 72 h).
COc1cc(-c2ncn(/C=C\C(=O)OC(C)C)n2)cc(C(F)(F)F)c1 gave an IC50 of 0.058 µM (SKNO-1; 72 h).
Cc1cnc(NC2CCOCC2)nc1-n1cnc(C(=O)NC(CN)c2cc(F)cc(Cl)c2)c1 (stereo not drawn) gave an IC50 of 2.6 µM (KM-H2; MTS).
CC[C@@H](C)[C@H](N)C(=O)N1Cc2ccccc2C1 gave an IC50 of over 60 µM (TF-1; ATP luminescence; 48 h).
The IC50 of CC1=CC(C)(C)N(Cc2ccccc2)c2ccc(O)cc21 is reported as 16 µM (Huh-7; MTT; 72 h).
For COc1cc(N2CCC(N3CCN(C)CC3)CC2)ccc1Nc1ncc(Cl)c(Nc2ccccc2S(=O)(=O)C(C)C)n1, the IC50 was 0.45 µM (human Myoblast; 72 h).
For COc1cccc(Oc2ccccc2NC(=O)CNC(=O)c2cccc3ccccc23)c1, the IC50 was 0.125 µM (SK-N-AS).
With C=CC(=O)Nc1cc(Nc2nccc(-c3cn(C)c4ccccc34)n2)c(OC)cc1N(C)CCN(C)C the IC50 was 0.249 µM (A-431; ATP luminescence; 72 h).
CC(C)C[C@H](NC(=O)[C@H](Cc1ccccc1)NC(=O)c1cnccn1)B(O)O has an IC50 of 0.0093 µM (NCI-H292; ATP luminescence).
COc1ccc(C[C]2([Ti+2][C]3(Cc4ccc(OC)cc4)C=CC=C3)C=CC=C2)cc1.[Cl-].[Cl-] gave an IC50 of over 200 µM (HEK-293T; XTT; 72 h).
COC(=O)CN=c1scc(-c2ccccc2)n1-c1ccccc1C has an IC50 of over 100 µM (PANC-03-27; MTT; 72 h).
With O=CC[C@@H](O)[C@H](O)[C@H](O)CO the IC50 was over 6000 µM (A-431; MTT; 3 h).
COc1cc2c(Oc3ccc(NC(=O)C4(C(=O)Nc5ccc(F)cc5)CC4)cc3F)ccnc2cc1OCCCN1CCOCC1 gave an IC50 of 0.12 µM (human Myoblast; 72 h).
CC(C)[C@H](N)C(=O)N1CCC[C@H]1B(O)O gave an IC50 of over 60 µM (TF-1; ATP luminescence; 48 h).
The IC50 of Nc1ccn([C@@H]2O[C@H](CO)[C@@H](O)C2(F)F)c(=O)n1 is reported as 0.42 µM (PANC-03-27; MTT; 72 h).
For [Cl-].[Cl-].[Ti+4].c1cc[cH-]c1.c1cc[cH-]c1, the IC50 was over 200 µM (HEK-293T; XTT; 72 h).
O=C(CNC(=O)c1cccc2ccccc12)Nc1ccccc1Oc1cccc(O)c1 has an IC50 of 0.192 µM (SK-N-AS).
C=CCNC1=C2C[C@@H](C)C[C@H](OC)[C@H](O)[C@@H](C)/C=C(\C)[C@H](OC(N)=O)[C@@H](OC)/C=C\C=C(/C)C(=O)NC(=CC1=O)C2=O gave an IC50 of 0.067 µM (A-431; MTT).
